Compound activity: PubChem, Broad Institute
FN deposit inh – fibronectin deposition inhibition | hit rate 0.086% among 350,000 | AH1F fibroblasts, Alexa488-fibronectin deposition fluorescence, overnight | inhibition, % at 12.6 µM;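 active = mean inhibition across replicates of 30% or more, regardless of how many single replicates reach that level; inconclusive = mean under 30% yet at least half of replicates reach 30%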
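Schedule: 1 h cell adhesion before compound, then overnight fibronectin incubation; test system: AH1F fibroblast monolayer depositing Alexa488-labelled fibronectin into matrix; quantity: 10000 AH1F cells per well; probe or stimulus: fluorescent fibronectin at 24 nM final; signal: fluorescence, ex 485 nm, em 525 nm; evaluation: percent inhibition as loss of matrix-bound fibronectin fluorescence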
ERp5 block – inhibitors of human ERp5 | ERp5 insulin aggregation, absorbance 650 nm, 90 min | inhibition, % at 9.99 µM | hit rate 0.05% among 350,000 | AID 651711;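 active = mean replicate inhibition above about 25%, with every replicate also reaching it, limit read from the data, passing the limit was not always enough; inconclusive = only one of those two criteria met; inactive = neither criterion met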
Target sequence (Q15084 whole entry, looked up): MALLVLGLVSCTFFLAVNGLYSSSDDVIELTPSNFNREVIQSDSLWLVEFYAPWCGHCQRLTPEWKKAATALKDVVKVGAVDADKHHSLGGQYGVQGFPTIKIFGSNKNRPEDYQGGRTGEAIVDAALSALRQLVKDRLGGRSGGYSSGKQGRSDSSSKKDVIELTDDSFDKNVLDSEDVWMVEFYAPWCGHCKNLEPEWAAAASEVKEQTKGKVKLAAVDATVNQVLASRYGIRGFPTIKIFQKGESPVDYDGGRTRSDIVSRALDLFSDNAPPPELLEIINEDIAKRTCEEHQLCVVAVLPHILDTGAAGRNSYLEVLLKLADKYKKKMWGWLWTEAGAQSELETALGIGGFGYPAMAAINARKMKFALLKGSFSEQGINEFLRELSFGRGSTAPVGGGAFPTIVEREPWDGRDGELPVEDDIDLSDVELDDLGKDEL
PDI turbidity – PDI (human) enzyme inhibition; PDI insulin aggregation turbidity, A650, 90 min; inhibition, % at 10 µM; hit rate 0.052% among 350,000;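 active = mean inhibition across replicates of 30% or more, whatever share of single replicates reach that level; inconclusive = mean inhibition below 30% while every single replicate reaches 30%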
rRNA inh HTS – inhibits bacterial ribosomal RNA function over humanized ribosomes | E. coli WT GFP vs humanized-ribosome RFP mutants, fluorescence, 24 h; hits give low values; DMSO median 0, no signal -100 | hit rate 1.6% among 350,000 | AID 720706 | GFP signal change (wild-type ribosome), % (concentration not given with the values);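 active = significant combined selectivity score with lowered wild-type GFP, culture density cut under 30%, mutant RFP and density less affected; inactive = any of these conditions unmet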
HIV Env fusion – inhibitors of HIV Env-mediated cell fusion | inhibition, % at 12.3 µM | AID 651610 | HeLa-JRFL Env/CEM21 cell fusion, luciferase | hit rate 1.1% among 360,000;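 active = mean replicate inhibition score of at least 50 and every replicate individually at or above 50; inconclusive = only one of the two criteria met; inactive = mean below 50 and not all replicates reaching 50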
PvdQ inh – blocks Pseudomonas aeruginosa PvdQ acylase activity. hit rate 0.063% among 340,000. inhibition, % at 10 µM. purified PvdQ acylase, fluorescence plate reader; in the data active = inhibition above about 30%, passing the limit was not always enough; inconclusive = no clear call, values can overlap the other calls
HepG2 cytotox – cytotoxic compounds in HepG2 cells. shares compounds with rRNA inh HTS. HepG2 viability, ATP luminescence, 72 h. activity change, negative = cytotoxicity, unspecified at 26 µM. 30 tested, under 10 active. AID 743480;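 active = compounds whose fitted half-maximal signal-loss concentration is at most twice their highest valid dose; inconclusive = flat curve with 30 to 70% signal loss, or poor fit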
AID977621 – growth inhibition of wild-type GFP E. coli, dose response, H69 mutant RFP, cherry-pick; shares compounds with rRNA inh HTS; E. coli wild-type GFP strain growth, fluorescence, 24 h; 1,900 tested, under 10 active; AID 977621; activity change, negative = inhibition at 50 µM;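 active = Wild-type ribosome reporter drop at least double the humanized mutant ribosome reporter drop, growth loss under a set limit; inconclusive = no clear call, values can overlap the other calls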;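 also: wild-type GFP and H69 mutant RFP strains grown together 50/50 in each well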
AID977628 – E. coli growth inhibition, wild-type GFP versus h24 humanized RFP strain, dose response, h24 mutant RFP vs wild-type GFP, cherry-pick | shares compounds with rRNA inh HTS | E. coli WT GFP strain growth, fluorescence, 24 h | activity change, negative = inhibition at 50 µM | 1,900 tested, under 10 active | AID 977628;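 active = compound lowering the normal-ribosome reporter at least twice as much as the humanized-ribosome reporter, growth loss under a set limit; inconclusive = no clear call, values can overlap the other calls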;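 also: wild-type GFP and h24 humanized RFP strains co-cultured 1 to 1 per well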
Of the large screens only hits and unclear results are named; the others gave an inactive call (follow-up assays come after a bar, where shown). Sampled rows, rich in hits. Any-hit rate of the full collection: about 2.2%.

COc1ccc(S(=O)(=O)N(C)C[C@H]2Oc3ccc(NC(=O)Nc4cccc5ccccc45)cc3CC(=O)N([C@H](C)CO)C[C@@H]2C)cc1	none (no result: PDI turbidity, PvdQ inh)
Cc1c(C(=O)O)sc2nc(CSc3ncc(C(F)(F)F)cc3Cl)[nH]c(=O)c12	rRNA inh HTS -33 | HepG2 cytotox inactive
CCN(c1ccccc1)S(=O)(=O)c1cccc(C(=O)NCC(c2cccs2)N(C)C)c1 (stereo unspecified)	rRNA inh HTS -24 | AID977628 inconclusive
Cc1ccc(NC(=O)c2ccc([N+](=O)[O-])o2)c(C)c1	rRNA inh HTS -33 (no result: FN deposit inh) | AID977628 inactive
C[C@@H]1CCCCO[C@H](CN(C)Cc2ccc(Cl)c(Cl)c2)[C@H](C)CN([C@@H](C)CO)C(=O)c2cc(NC(=O)NC3CCCCC3)ccc2O1	none (no result: FN deposit inh, PDI turbidity, PvdQ inh)
CSCCC1NC(=O)N(C(C)C(=O)Nc2cc(Cl)cc(Cl)c2)C1=O (stereo unspecified)	rRNA inh HTS -21 | AID977621 inactive | AID977628 inactive
Cc1ccc(N2C(=O)c3ccccc3[C@](C)(C(=O)O)[C@@H]2c2ccc(CO)cc2)nc1	none (no result: FN deposit inh, PDI turbidity, rRNA inh HTS, PvdQ inh)
Cc1noc(C)c1CSc1nc2sc(C)c(C)c2c(=O)n1-c1ccccc1	none (no result: FN deposit inh, ERp5 block, rRNA inh HTS, HIV Env fusion)
COCC#Cc1ccc2c(c1)O[C@H](CN(C)S(=O)(=O)c1cccc(OC)c1)[C@H](C)CN([C@H](C)CO)S2(=O)=O	none (no result: PDI turbidity, PvdQ inh)
C[C@H]1CCCCO[C@H](CN(C)Cc2ccc(Cl)c(Cl)c2)[C@@H](C)CN([C@@H](C)CO)C(=O)c2cc(NS(=O)(=O)c3ccc(F)cc3)ccc2O1	none (no result: PDI turbidity, HIV Env fusion, PvdQ inh)
CCCNC(=O)C[C@H]1C[C@@H]2c3cc(NC(=O)CN(C)C)ccc3O[C@@H]2[C@H](CO)O1	none (no result: ERp5 block, PDI turbidity, PvdQ inh)
O=C(c1ccc(F)cc1)N1[C@@H]2CNc3ccccc3[C@@H]2[C@@H]1CO	none (no result: FN deposit inh, PDI turbidity, HIV Env fusion, PvdQ inh)
CCN1/C(=C/c2ccc3cc(C)cc(C)c3[n+]2CC)Sc2cc(C)ccc21	none
C/C=C/c1cnc2c(c1)C(=O)N([C@@H](C)CO)C[C@H](C)[C@@H](CN(C)C(=O)C1CCOCC1)O2	none (no result: FN deposit inh, PDI turbidity, HIV Env fusion, PvdQ inh)
O=C(CN1CCN(S(=O)(=O)c2ccc(Cl)cc2)CC1)Nc1ccc2c(c1)CCC2	rRNA inh HTS -21 (no result: HIV Env fusion) | AID977621 inactive | AID977628 inconclusive
COc1ccc(C(=O)Nc2ccccc2C(=O)O)cc1Cl	none
Cc1ccc(S(=O)(=O)N(C)C[C@H]2Oc3ncc(Br)cc3C(=O)N([C@@H](C)CO)C[C@H]2C)cc1	none (no result: FN deposit inh, PDI turbidity, PvdQ inh)
Cc1cc2nc(SCC(=O)O)nc(C)c2cc1C	rRNA inh HTS -17 (no result: FN deposit inh, HIV Env fusion) | AID977621 inactive
O=C(O)C(Cc1ccc(O)c([N+](=O)[O-])c1)N1C(=O)c2ccccc2C1=O (stereo unspecified)	none (no result: HIV Env fusion)
Cc1ccccc1NC(=O)c1ccc([N+](=O)[O-])o1	none (no result: rRNA inh HTS)
CCC(=O)Nc1ccc2c(c1)C(=O)N(C)[C@H]1CC[C@@H](CC(=O)NCc3ccccc3Cl)O[C@H]1CO2	none (no result: PDI turbidity, PvdQ inh)
